Compound activity as filed in PubChem BioAssay.
Only some compounds are listed: those with a hit (about 3.8% of all), similar ones and a draw of the others.
KCNQ1 block = inhibitors of human KCNQ1 channel, primary screen, cell-based, thallium flux, high-throughput; Potassium voltage-gated channel subfamily KQT member 1 (Homo sapiens), P51787; CHO-K1 KCNQ1, FluxOR thallium flux fluorescence; hits give high values; B-score at 10 µM; 310,000 tested, 1.3% active;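 active = compounds whose thallium flux B-score, printed positive for inhibition, exceeds three library SD while starting fluorescence stays within three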;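 note: channel opened by potassium depolarization with thallium stimulus after 20 min compound exposure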
KCNK3 inh = human KCNK3 channel inhibitors, primary screen, CHO cells, FluxOR thallium flux, B-score; FluxOR fluorescence; hits give low values; B-score at 10 µM; Potassium channel subfamily K member 3 (Homo sapiens), O14649; 340,000 tested, 0.84% active;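 active = B-score under library mean minus 4 SD, starting fluorescence ratio at most library mean plus 5 SD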;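 note: more negative B-score means stronger inhibition of thallium flux through KCNK3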
KCNQ1 act = potentiators or activators of KCNQ1 channel, primary screen, cell-based, thallium flux, high-throughput; Potassium voltage-gated channel subfamily KQT member 1 (Homo sapiens), P51787; CHO-K1 KCNQ1, thallium flux FluxOR fluorescence; hits give high values; B-score at 10 µM; 310,000 tested, 0.35% active;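 active = fluorescence ratio B-score, a plate-corrected score, at least three library SD, with initial intensity B-score within 5 SD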
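assay system = CHO-K1 cells stably expressing KCNQ1 | medium = assay buffer, equal DMSO in all wells | timing = 37 °C overnight plating, 90-min dark dye load, 20-min compound pretreatment | measured by = kinetic FluxOR thallium fluorescence, 10-s 1-Hz baseline, 110-s post-stimulus read | measure = fluorescence change relative to baseline, converted to B score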
Kir21 inh = inhibitors of mouse Kir2.1 inward-rectifier potassium channel. Inward rectifier potassium channel 2 (Mus musculus), P35561. AID 1672, 2009. B-score at 10 µM. HEK293-Kir2.1, FluxOR thallium flux fluorescence; hits give low values. 310,000 tested, 0.85% active;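 active = fluorescence ratio B-score at or below minus 3 SD of library scores, with starting-brightness B-score within 2 SD, cut at about -4.2 in these data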;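 note: channel flux triggered by added potassium and thallium sulfate stimulus; B-score of peak minus minimum fluorescence over baseline after thallium stimulus; more negative B-score means stronger Kir2.1 block with less thallium influx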
Target sequence (P35561 whole entry, looked up): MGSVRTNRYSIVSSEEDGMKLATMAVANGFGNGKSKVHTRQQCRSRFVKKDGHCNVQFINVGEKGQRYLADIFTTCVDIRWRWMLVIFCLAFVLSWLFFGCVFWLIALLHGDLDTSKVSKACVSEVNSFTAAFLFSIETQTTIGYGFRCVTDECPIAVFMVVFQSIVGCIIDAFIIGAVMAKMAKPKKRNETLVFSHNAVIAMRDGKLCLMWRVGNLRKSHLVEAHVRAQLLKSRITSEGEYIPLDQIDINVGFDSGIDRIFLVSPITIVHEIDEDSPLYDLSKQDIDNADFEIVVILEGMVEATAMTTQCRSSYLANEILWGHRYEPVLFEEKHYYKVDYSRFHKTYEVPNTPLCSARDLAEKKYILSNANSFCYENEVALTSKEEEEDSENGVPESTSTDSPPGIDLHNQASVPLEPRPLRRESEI
KCNK9 inh = KCNK9 potassium channel inhibitors, primary screen, HEK293 cells, thallium flux; Potassium channel subfamily K member 9 (Homo sapiens), Q9NPC2; FluxOR thallium flux fluorescence; hits give low values; B-score at 10 µM; 310,000 tested, 1.2% active; AID 488922, 2010;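 active = ratio B-score over 3 SD below the library mean, with starting fluorescence within 5 SD of its mean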;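 note: negative B-score means less thallium flux so channel inhibition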
hERG rescue = hERG rescue from dofetilide block, primary screen, cell-based, CHO-hERG, FluxOR thallium flux, dofetilide IC70. Voltage-gated inwardly rectifying potassium channel KCNH2 (Homo sapiens), Q12809. dofetilide IC70 present. activation (rescue from dofetilide block), less the hit threshold, % at 10 µM. 310,000 tested, 0.51% active. AID 1511, 2009;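 active = activation above the mean of controls blocked by dofetilide plus 5 SD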;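 note: thallium influx through hERG after potassium depolarization seen as dye fluorescence rise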
Numbers without * were called inactive; i = inactive; · = not tested or not shown.

SMILES | KCNQ1 block | KCNK3 inh | KCNQ1 act | Kir21 inh | KCNK9 inh | hERG rescue
O=c1c2ccccc2nc(-c2ccc(Cl)c(Cl)c2)n1O | i | i | 37* | 0.59 | i | 21*
Cc1c(C#N)c2ccccc2n1CC(=O)O | i | i | i | -0.13 | i | -10
Cc1ccc(NC(=O)CSCC(=O)NCCc2ccccc2)cc1 | i | i | i | -0.39 | i | -10
C/C(=C/CCC(C)C1CCC2(C)C3CCC4C(C)(C)C(=O)CCC4(C)C3=CCC12C)C(=O)O (configuration not stated) | i | · | 29* | 1.9 | i | 9.5*
Nc1cccc(N2C(=O)c3cccc4c(N)ccc(c34)C2=O)c1 | 11* | i | i | -8 | i | -20
CCC(c1nnnn1Cc1ccco1)N1CCC(C(N)=O)CC1 (configuration not stated) | i | i | i | 0.73 | i | 0
CCN(CC)CCNC(=O)c1cc(-c2cccnc2)nc2ccc(S(=O)(=O)N3CCC(C)CC3)cc12 | i | i | i | -5.7* | i | -7
COc1ccc(CC(=O)Nc2nc(-c3ccc(OC)c(OC)c3)cs2)cc1OC | i | i | i | 0.57 | i | -15
CCOc1ccc(Cc2c(Cl)nc(SC)nc2N(C)C)cc1 | i | i | i | -0.05 | -7.6* | -10
O=C(Cn1c(=O)n(CC(=O)NCc2ccccc2)c2ccccc21)NCc1ccccc1 | i | i | i | 1.2 | i | 1
CCOC(=O)c1nccnc1C(=O)Nc1ccc(C(F)(F)F)cc1 | i | i | i | 0.06 | i | -12
COc1ccc(C(=O)N2CCN(c3nc(C4CC4)nc4sc(C)c(C)c34)CC2)cc1 | i | i | i | 0.74 | i | -11
COCCCNCCCCOc1ccccc1-c1ccccc1 | i | i | i | -4.5* | i | -5
COc1ccc(NC(=O)c2cccc(S(=O)(=O)N3CCOCC3)c2)cn1 | i | i | i | 0.1 | -6.9* | -4
N#CCCn1cc(C(=O)Nc2ccccc2Br)c(-c2cccs2)n1 | i | i | i | -0.49 | -7.3* | -10
N=c1c2c(ncn1CCCO)Oc1ccc3ccccc3c1C2c1ccccc1 (configuration not stated) | i | i | i | -4.2* | i | -11
O=C(CSc1nc2ccccc2s1)N1N=C(c2cccs2)CC1c1ccc(F)cc1 (configuration not stated) | i | i | i | -0.92 | -6.9* | -10
Cc1nnsc1C(=O)NNC(=O)c1cccc2ccccc12 | i | i | i | -0.01 | i | -2
CCOC(=O)CCCNC(=O)CSc1nc2ccc(OCC)cc2[nH]1 | i | i | i | 1.5 | i | 7.2*
COc1cccc(Oc2nc(N)ncc2[N+](=O)[O-])c1 | i | i | i | 1.1 | i | -3
COc1ccc(S(=O)(=O)n2nc(OC(=O)c3ccccc3Br)cc2N)cc1 | i | -9.1* | i | 0.96 | i | -9
Cc1ccn(CC(=O)N2CCCC(N3CCN(c4ccccc4F)CC3)C2)n1 (configuration not stated) | i | i | i | -0.51 | i | -13
Cc1ccc(S(=O)(=O)Nc2c(C)[nH]c(=O)[nH]c2=O)cc1C | i | i | i | -0.29 | i | 5.0*
CN(CCc1ccccc1)C1CCCN(C(=O)Cn2cccn2)C1 (configuration not stated) | i | i | i | -0.01 | i | -6
COc1ccc(C(CCNCc2ccccc2)c2ccc(F)cc2)cc1 (configuration not stated) | i | i | i | -12* | i | -16
SMILES | KCNQ1 block | KCNK3 inh | KCNQ1 act | Kir21 inh | KCNK9 inh | hERG rescue
COc1ccc(CCNC(=O)c2c(C)nn(-c3ccccc3)c2Cl)cc1OC | i | i | i | -2.3 | i | -7
CN(c1ccccc1)S(=O)(=O)c1cccc(NC(=O)COc2ccccc2)c1 | · | i | · | · | · | ·
O=S(=O)(Nc1cccc(-n2cnnn2)c1)c1cccc(Cl)c1 | i | i | 8* | -0.04 | i | -9
C=CCn1c(=O)c(C(=O)NCCc2ccccc2)c(O)c2ccccc21 | 6* | i | i | -0.42 | i | -3
O=C(Nc1ccc(O)cc1)c1ccccc1OCc1ccccc1 | i | i | i | -2.4 | i | -2
CNC(=O)[C@H]1O[C@@H](n2cnc3c(NCc4cccc(I)c4)ncnc32)[C@H](O)[C@@H]1O | · | i | · | · | · | ·
COc1ccc(C)cc1NC(=O)CCNC(=O)Cn1ccc2ccccc2c1=O | i | i | i | 0.86 | i | -8
Cc1ccc(Oc2cc(NC(=O)CCCn3nc([N+](=O)[O-])c(Cl)c3C)cc([N+](=O)[O-])c2)cc1 | 7* | i | i | 0.5 | i | -13
Cc1c(NC(=O)c2ccc(N(Cc3ccccc3)S(C)(=O)=O)cc2)c(=O)n(-c2ccccc2)n1C | i | i | i | -1 | i | -3
O=c1c2cc(Cl)ccc2nc(-c2ccc([N+](=O)[O-])cc2)n1O | i | i | 13* | -0.1 | i | 21*
CNC(=O)OCc1nc(SSC(C)(C)C)n(C)c1COC(=O)NC | · | i | · | · | · | ·
CCCc1nc2ccc(NC(=O)c3cccs3)cc2c(=O)n1Cc1ccc(Cl)cc1 | i | i | i | 0.78 | -6.8* | -9
Cc1ccc2c(CSc3nc4ccccc4c(=O)n3CCCO)cc(=O)oc2c1 | · | -9.1* | · | · | · | ·
Cc1ccc(S(=O)(=O)Nc2ccc(O)c3cccnc23)cc1 | i | i | i | -4.5* | i | -10
Cc1ccccc1NC1=C(Cl)C(=O)N(C2CCCCC2)C1=O | i | i | i | -1.6 | i | -9
O=C1CCCC2=C1C(c1ccccc1)C1C(=O)c3ccccc3C1=N2 (configuration not stated) | i | i | i | -0.12 | i | -2
COC(CN1CCc2c(C)nc3c(C#N)cnn3c21)OC | i | i | i | 0.55 | i | 6.3*
CN(CC(=O)Nc1ccc(Br)cc1)Cc1ccccc1 | i | i | i | 1.6 | -6.8* | -8
Cc1cccc(C(=O)N2CCN(S(=O)(=O)N3CCCCCC3)CC2)c1 | i | i | i | 0.38 | i | -4
COc1ccc2ccccc2c1C1CC(=O)N2CN(C)CSC2=C1C#N (configuration not stated) | 6* | i | i | -0.25 | i | -17
O=C(O)CN1C(=O)c2cccc(Oc3ccc(Cl)cc3)c2C1=O | i | i | i | 0.1 | -6.8* | -8
